Laboratory results from ChEMBL document CHEMBL4602632, “Synthesis and anti-Mycobacterium tuberculosis activity of imide-β-carboline and carbomethoxy-β-carboline derivatives” (Eur J Med Chem, 2020).
Converted amounts (≈) assume the structure as drawn.

How the values were obtained:
[1] = system: Mycobacterium tuberculosis; experiment: Antimycobacterial activity against Mycobacterium tuberculosis H37Rv assessed as reduction in bacterial growth incubated for 7 days by resazurin dye based assay; assay type: functional; conditions: 168 h
Summary of the method: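 REMA broth microdilution: DMSO stocks diluted in 7H9-OADC, standardized inoculum added, final 0.98 to 250 μg/mL; 7 days at 35 °C in normal atmosphere, then 0.01% resazurin and a further 24 h at 35 °C. Read visually. MIC is the lowest concentration preventing the blue-to-pink change. Three independent assays on different days; isoniazid reference, medium, sterility and growth ±2.5% DMSO controls.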

[2] = Cytotoxicity against African green monkey Vero cells assessed as reduction in cell viability incubated for 24 hrs by MTT assay; assay type: cell-based; conditions: chlorocebus sabaeus
Summary of the method: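 VERO (ATCC CCL81) cells grown in DMEM with 10% FBS at 37 °C, 5% CO₂. Seeded at 5 × 10⁴ cells/well for 24 h, then exposed to 1.95–1000 μg/mL in DMEM for 24 h. Washed with PBS, MTT (2 mg/mL in PBS) added for 4 h, dissolved in DMSO, A550 read. CC50 is the highest concentration leaving 50% of cells viable versus control. Three independent assays.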

[3] = Selectivity index, ratio of CC50 for African green monkey Vero cells to MIC for Mycobacterium tuberculosis 3614; assay type: toxicity
[4] = Selectivity index, ratio of CC50 for African green monkey Vero cells to MIC for Mycobacterium tuberculosis 91; assay type: toxicity
[5] = Selectivity index, ratio of CC50 for African green monkey Vero cells to MIC for Mycobacterium tuberculosis 19; assay type: toxicity
[6] = Selectivity index, ratio of CC50 for African green monkey Vero cells to MIC for Mycobacterium tuberculosis BRF14; assay type: toxicity
[7] = Selectivity index, ratio of CC50 for African green monkey Vero cells to MIC for Mycobacterium tuberculosis BRF45; assay type: toxicity
[8] = Selectivity index, ratio of CC50 for African green monkey Vero cells to MIC for Mycobacterium tuberculosis BRF16; assay type: toxicity
[9] = Selectivity index, ratio of CC50 for African green monkey Vero cells to MIC for Mycobacterium tuberculosis BRF57; assay type: toxicity
[10] = Selectivity index, ratio of CC50 for African green monkey Vero cells to MIC for Mycobacterium tuberculosis 71A; assay type: toxicity
[11] = Selectivity index, ratio of CC50 for African green monkey Vero cells to MIC for Mycobacterium tuberculosis H37Rv; assay type: toxicity
Summary of the method: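 Selectivity index computed as the CC50 from VERO MTT assay divided by the REMA MIC against H37Rv.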

[12] = Selectivity index, ratio of CC50 for African green monkey Vero cells to MIC for Mycobacterium tuberculosis 73A; assay type: toxicity

COC(=O)c1cc2c([nH]c3ccccc32)c(-c2ccccc2)n1
MIC [1]: > 828 µM

COC(=O)c1cc2c([nH]c3ccccc32)c(-c2ccccc2Cl)n1
MIC [1]: > 744 µM

COC(=O)c1cc2c([nH]c3ccccc32)c(-c2ccc(OC)cc2)n1
MIC [1]: 579 µM (≈ 192 µg/mL)

COC(=O)c1cc2c([nH]c3ccccc32)c(-c2cccc([N+](=O)[O-])c2)n1
MIC [1]: 720 µM (≈ 250 µg/mL)

COC(=O)c1cc2c([nH]c3ccccc32)c(-c2ccc(N(C)C)cc2)n1
CC50 at 24 h [2]: 435 µM | selectivity ratio [3]: 13.5 | selectivity ratio [4]: 6.96 | selectivity ratio [5]: 13.9 | selectivity ratio [6]: 1.74 | selectivity ratio [7]: 13.9 | selectivity ratio [8]: 3.48 | MIC [1]: 362 µM (≈ 125 µg/mL) | selectivity ratio [9]: 3.48 | selectivity ratio [10]: < 1.74 | selectivity ratio [11]: 3.48 | selectivity ratio [12]: 13.9

O=C(NN1C(=O)CCC1=O)c1cc2c([nH]c3ccccc32)c(-c2ccc(F)cc2)n1
CC50 at 24 h [2]: 270 µM | selectivity ratio [3]: 4.32 | selectivity ratio [4]: 2.16 | selectivity ratio [5]: 4.32 | selectivity ratio [6]: 4.32 | selectivity ratio [7]: 8.64 | selectivity ratio [8]: 4.32 | MIC [1]: 311 µM (≈ 125 µg/mL) | selectivity ratio [9]: 2.16 | selectivity ratio [10]: 2.16 | selectivity ratio [11]: 2.16 | selectivity ratio [12]: 8.64

O=C(NN1C(=O)C=CC1=O)c1cc2c([nH]c3ccccc32)c(-c2ccccc2)n1
MIC [1]: 654 µM (≈ 250 µg/mL)

O=C(NN1C(=O)c2ccccc2C1=O)c1cc2c([nH]c3ccccc32)c(-c2ccccc2Cl)n1
MIC [1]: 536 µM (≈ 250 µg/mL)

O=C(NN1C(=O)c2ccccc2C1=O)c1cc2c([nH]c3ccccc32)c(-c2cccc([N+](=O)[O-])c2)n1
CC50 at 24 h [2]: 650 µM | selectivity ratio [3]: 5.2 | selectivity ratio [4]: < 2.6 | selectivity ratio [5]: 5.2 | selectivity ratio [6]: 2.6 | selectivity ratio [7]: 5.2 | selectivity ratio [8]: 5.2 | MIC [1]: 262 µM (≈ 125 µg/mL) | selectivity ratio [9]: < 2.6 | selectivity ratio [10]: < 2.6 | selectivity ratio [11]: 5.2 | selectivity ratio [12]: 5.2

COC(=O)c1cc2c([nH]c3ccccc32)c(-c2ccc(O)c(OC)c2)n1
MIC [1]: 718 µM (≈ 250 µg/mL)

O=C(NN1C(=O)C=CC1=O)c1cc2c([nH]c3ccccc32)c(-c2ccc(F)cc2)n1
MIC [1]: 625 µM (≈ 250 µg/mL)

COc1ccc(-c2nc(C(=O)NN3C(=O)CCC3=O)cc3c2[nH]c2ccccc23)cc1
MIC [1]: > 604 µM

CN(C)c1ccc(-c2nc(C(=O)NN3C(=O)c4ccccc4C3=O)cc3c2[nH]c2ccccc23)cc1
MIC [1]: > 526 µM

O=C(NN1C(=O)c2ccccc2C1=O)c1cc2c([nH]c3ccccc32)c(-c2ccccc2)n1
CC50 at 24 h [2]: 900 µM | selectivity ratio [3]: 14.4 | selectivity ratio [4]: 7.2 | selectivity ratio [5]: 14.4 | selectivity ratio [6]: 7.2 | selectivity ratio [7]: 14.4 | selectivity ratio [8]: 7.2 | MIC [1]: 289 µM (≈ 125 µg/mL) | selectivity ratio [9]: 7.2 | selectivity ratio [10]: 7.2 | selectivity ratio [11]: 7.2 | selectivity ratio [12]: 14.4

O=C(NN1C(=O)c2ccccc2C1=O)c1cc2c([nH]c3ccccc32)c(-c2ccc(F)cc2)n1
CC50 at 24 h [2]: 762 µM | selectivity ratio [3]: 12.2 | selectivity ratio [4]: 6.1 | selectivity ratio [5]: 12.2 | selectivity ratio [6]: 12.2 | selectivity ratio [7]: 12.2 | MIC [1]: 278 µM (≈ 125 µg/mL) | selectivity ratio [9]: 6.1 | selectivity ratio [10]: 6.1 | selectivity ratio [11]: 6.1 | selectivity ratio [12]: 12.2

COc1ccc(-c2nc(C(=O)NN3C(=O)c4ccccc4C3=O)cc3c2[nH]c2ccccc23)cc1
MIC [1]: > 541 µM

COc1cc(-c2nc(C(=O)NN3C(=O)c4ccccc4C3=O)cc3c2[nH]c2ccccc23)ccc1O
MIC [1]: 523 µM (≈ 250 µg/mL)

O=C(NN1C(=O)CCC1=O)c1cc2c([nH]c3ccccc32)c(-c2cccc([N+](=O)[O-])c2)n1
MIC [1]: > 583 µM

COC(=O)c1cc2c([nH]c3ccccc32)c(-c2ccc(F)cc2)n1
MIC [1]: > 781 µM

NNC(=O)c1ccncc1 [ISONIAZID]
MIC [1]: 0.06 µM (≈ 0.00823 µg/mL)
